KCNQ1 act – potentiators or activators of KCNQ1 channel, primary screen, cell-based, thallium flux, high-throughput; B-score at 10 µM; hit rate 0.35% among 310,000; CHO-K1 KCNQ1, thallium flux FluxOR fluorescence; active compounds read high; Potassium voltage-gated channel subfamily KQT member 1 (Homo sapiens), P51787;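 active = fluorescence ratio B-score, a plate-corrected score, at least three library SD, with initial intensity B-score within 5 SD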
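Test system: CHO-K1 cells stably expressing KCNQ1 / Medium: assay buffer / Also added: depolarizing K+/Tl+ stimulus, K2SO4 and Tl2SO4 each 12.5 mM in 5x stock / Incubation: 90 min dye loading and 20 min compound exposure, both at room temperature / Signal: thallium influx via FluxOR fluorescence, kinetic imaging / Evaluation: B score of baseline-normalized fluorescence ratio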
Kir21 block – inhibitors of mouse Kir2.1 inward-rectifier potassium channel; Inward rectifier potassium channel 2 (Mus musculus), P35561; HEK293-Kir2.1, FluxOR thallium flux fluorescence; active compounds read low; B-score at 10 µM; hit rate 0.85% among 310,000; AID 1672, 2009;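 active = fluorescence ratio B-score at or below minus 3 SD of library scores, with starting-brightness B-score within 2 SD, cut at about -4.2 in these data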;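 also: channel flux triggered by added potassium and thallium sulfate stimulus; B-score of peak minus minimum fluorescence over baseline after thallium stimulus; more negative B-score means stronger Kir2.1 block with less thallium influx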
KCNK3 inh – human KCNK3 channel inhibitors, primary screen, CHO cells, FluxOR thallium flux, B-score; Potassium channel subfamily K member 3 (Homo sapiens), O14649; FluxOR fluorescence; active compounds read low; B-score at 10 µM; hit rate 0.84% among 340,000;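 active = B-score under library mean minus 4 SD, starting fluorescence ratio at most library mean plus 5 SD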;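 also: more negative B-score means stronger inhibition of thallium flux through KCNK3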
Target sequence (O14649 whole entry, looked up): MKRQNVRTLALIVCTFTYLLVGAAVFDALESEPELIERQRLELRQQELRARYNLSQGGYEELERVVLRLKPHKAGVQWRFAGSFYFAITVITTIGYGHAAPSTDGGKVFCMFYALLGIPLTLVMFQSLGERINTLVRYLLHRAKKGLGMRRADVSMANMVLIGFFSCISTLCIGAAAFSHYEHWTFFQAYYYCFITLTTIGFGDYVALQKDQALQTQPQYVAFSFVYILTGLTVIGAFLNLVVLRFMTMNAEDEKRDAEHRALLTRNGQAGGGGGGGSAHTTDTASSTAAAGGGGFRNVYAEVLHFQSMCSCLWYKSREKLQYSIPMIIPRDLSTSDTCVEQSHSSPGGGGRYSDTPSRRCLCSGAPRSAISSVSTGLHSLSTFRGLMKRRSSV
KCNQ1 inh – inhibitors of human KCNQ1 channel, primary screen, cell-based, thallium flux, high-throughput; CHO-K1 KCNQ1, FluxOR thallium flux fluorescence; active compounds read high; B-score at 10 µM; hit rate 1.3% among 310,000; AID 2642, 2010;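 active = compounds whose thallium flux B-score, printed positive for inhibition, exceeds three library SD while starting fluorescence stays within three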;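 also: channel opened by potassium depolarization with thallium stimulus after 20 min compound exposure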
hERG protect – hERG rescue from dofetilide block, primary screen, cell-based, CHO-hERG, FluxOR thallium flux, dofetilide IC70; Voltage-gated inwardly rectifying potassium channel KCNH2 (Homo sapiens), Q12809; dofetilide IC70 present; activation (rescue from dofetilide block), less the hit threshold, % at 10 µM; hit rate 0.51% among 310,000; AID 1511, 2009;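 active = activation above the mean of controls blocked by dofetilide plus 5 SD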;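 also: thallium influx through hERG after potassium depolarization seen as dye fluorescence rise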
KCNK9 block – KCNK9 potassium channel inhibitors, primary screen, HEK293 cells, thallium flux. B-score at 10 µM. hit rate 1.2% among 310,000. FluxOR thallium flux fluorescence; active compounds read low. Potassium channel subfamily K member 9 (Homo sapiens), Q9NPC2;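 active = ratio B-score over 3 SD below the library mean, with starting fluorescence within 5 SD of its mean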;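 also: negative B-score means less thallium flux so channel inhibition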
KCNK9 block conf – KCNK9 potassium channel inhibitors, confirmation, HEK293 cells, thallium flux, duplicate; inhibition, % at 10 µM; FluxOR thallium flux fluorescence; shares compounds with KCNK9 block; hit rate 43% among 4,900;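 active = thallium signal inhibited by more than 5 SD of the compound-free buffer control wells, on both duplicate plates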;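 also: 0% = assay buffer control wells without compound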
Kir2-1 spec – mouse Kir2.1 channel inhibition, confirmation, selectivity assay for KCNK9 modulator project, cell-based, HEK293, thallium flux; AID 492993, 2010; shares compounds with KCNK9 block; hit rate 4% among 4,900; inhibition, % at 10 µM; Kir2.1 cells, FluxOR thallium flux fluorescence;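 active = thallium signal drop more than 5 SD beyond the mean of the no-compound control wells, seen in both duplicate plates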;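 also: signal is fluorescence rise after thallium addition divided by baseline fluorescence; plate controls were assay buffer only for no effect and full block by chlorpromazine control for full effect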
HEK293 Tl ctr – thallium flux in non-induced HEK293 cells, confirmation, counter-screen for KCNK9 inhibitor project, cell-based, second counter screen, non-induced KCNK9-HEK293. FluxOR thallium flux. hit rate 40% among 4,900. AID 492997, 2010. inhibition, % at 10 µM. shares compounds with KCNK9 block;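 active = thallium signal drop beyond 5 SD of the untreated control mean, on both duplicate plates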;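 also: plate controls were buffer only IC0 wells for no effect and SID17386958 at its maximal inhibitory level for full effect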
Numbers without * were called inactive; i = inactive; x = not tested or not shown. Compounds with a hit are over-represented: about 3.7% of the library has one in this group of screens.

SMILES	KCNQ1 act	Kir21 block	KCNK3 inh	KCNQ1 inh	hERG protect	KCNK9 block	KCNK9 block conf	Kir2-1 spec	HEK293 Tl ctr
COc1ccc(C(=O)OCC(=O)N2CCC(C)CC2)cc1S(=O)(=O)N1CCOCC1	x	x	i	x	x	x	x	x	x
COC(=O)C1=C(Cn2cnc3ccccc32)NC(=O)NC1c1cc(C)ccc1C (stereo not given)	i	-0.24	i	i	-9.9	i	x	x	x
CN(C)CC/C=C1/c2ccccc2Sc2c(O)cc(Cl)cc21	i	-1.85	i	i	-15.5	i	x	x	x
COc1ccc(/C=C/c2nc(N)nc(-c3ccccc3O)n2)cc1OC	i	0	i	i	-11.8	i	x	x	x
CC(C)CCNC(=O)c1onc(CSc2ccccc2)c1C(=O)NCCC(C)C	i	-0.77	i	i	-5.8	i	i	i	i
COCC1CCN(C(=O)c2cc(COc3ccc4c(c3)CCCC4)on2)C1 (stereo not given)	i	0.39	i	i	-12.6	i	i	i	i
Cc1ccc(CNC(=O)CNC(=O)[C@@H]2Cc3ccccc3CN2C(=O)OC(C)(C)C)cc1	i	0.02	i	i	-10.2	i	x	x	x
O=[N+]([O-])c1ccc(SCc2ccco2)cc1N1CCOCC1	i	-2.78	i	i	-0.5	i	i	i	i
CCCN(CCC)C(=O)C1CCCN1S(=O)(=O)c1cccc2nsnc12 (stereo not given)	i	-0.49	i	i	-14.8	i	x	x	x
Cc1ccc(SCc2cc(=O)[nH]c(/N=C(\N)Nc3ccc(C)c(C)c3)n2)cc1	i	-0.11	i	i	-9.1	i	i	i	i
CCCCC(C(=O)NC1CCCC1)N(C(=O)c1snc(C(N)=O)c1N)c1ccc(F)cc1 (stereo not given)	i	2.01	i	i	-4.7	i	x	x	x
Cc1ccc(C(C)C)c(OCC(=O)NNC(=O)CC2OC(=O)c3ccccc32)c1 (stereo not given)	i	-0.02	i	i	-5.2	i	x	x	x
O=C(COc1ccc(F)cc1Br)NCCCN1CCCC1=O	x	x	i	x	x	x	x	x	x
Cc1ccn2c(c1)nc(=O)c1cc(S(=O)(=O)N3CCOCC3)ccc12	i	-2.59	i	i	-7.9	i	x	x	x
COc1cc(OC)c(CN2CCC(Cc3ccccc3)CC2)cc1Br	i	-4.82*	i	i	0.3	i	i	i	i
Cc1ccc(-c2cc3ccccc3nc2N2CCOCC2)cc1	i	-1.13	i	i	-10.6	i	i	i	i
Cc1nnc(C)c2c(C)n(-c3ccccc3)c(C)c12	i	1.14	i	i	-12.3	i	x	x	x
O=c1c(Cc2c(F)cccc2Cl)c(O)ccn1CCc1c[nH]c2ccccc12	i	-0.09	i	i	-3.7	i	x	x	x
CCN(CC)CCn1c(SCC(=O)Nc2cccc(OC)c2)nc2c(sc3ccccc32)c1=O	i	-0.02	i	i	-21.0	-11.7*	48.5%*	i	31.5%*
COc1ccc(C(c2nnnn2Cc2cccs2)N2CCN(c3ccccc3F)CC2)cc1 (stereo not given)	i	-1.07	i	i	-4.7	-11.7*	28.5%*	i	38.5%*
O=C1C=C(c2cccc(CO)c2)C[C@@H](c2ccc(F)cc2)C1	x	x	i	x	x	x	x	x	x
CC1=C(C(=O)N2CCCC(N3CCN(c4cccc(Cl)c4)CC3)C2)OCCO1 (stereo not given)	i	-0.08	i	i	-8.5	i	x	x	x
O=C(COC(=O)Cc1cccc(C(F)(F)F)c1)NC1CCS(=O)(=O)C1 (stereo not given)	i	-0.25	i	i	-15.5	i	x	x	x
COC(=O)Cn1c(=O)n(CCc2ccccc2)c(=O)c2c3c(sc21)CCCC3	i	0.84	i	i	-10.3	i	i	i	i
OCCC1CN(Cc2ccccc2-c2ccco2)CCN1C1CCCC1 (stereo not given)	i	-2	i	i	-10.1	i	x	x	x
SMILES	KCNQ1 act	Kir21 block	KCNK3 inh	KCNQ1 inh	hERG protect	KCNK9 block	KCNK9 block conf	Kir2-1 spec	HEK293 Tl ctr
Cc1cc(Cl)ccc1C(=O)C1CCCN(C(=O)c2cnn(C(C)C)c2)C1 (stereo not given)	i	-1.77	i	i	-5.2	i	i	i	i
CCN(CC)CCn1c(SCC(=O)NCc2ccco2)nc2c(sc3ccccc32)c1=O	i	0.1	i	i	-12.2	i	x	x	x
OC(CNCCc1ccc(Cl)cc1)COc1ccc2ccccc2c1 (stereo not given)	x	x	i	x	x	x	x	x	x
OCC1CCCCN1CC(O)COC(c1ccc(F)cc1)c1ccc(F)cc1 (stereo not given)	i	1.56	i	i	-3.6	i	x	x	x
COc1ccc(OCCCC(=O)Nc2ccc(S(=O)(=O)N3CCOCC3)cc2)cc1	x	x	i	x	x	x	x	x	x
O=C(C1CCC1)N1CCN(S(=O)(=O)c2ccc(Br)cc2Cl)CC1	i	-0.43	i	i	-15.3	i	x	x	x
Cc1cccc2c1c1ccc3c(c1n2C)C(=O)C=CC3=O	x	x	i	x	x	x	x	x	x
Clc1ccc(/C=C\c2nccc3c2[nH]c2ccccc23)cc1	i	1.58	i	i	-19.3	i	x	x	x
O=S1(=O)CCO[C@H]2Cc3ccccc3[C@H]2N1Cc1ccc(F)cc1	i	-2.74	i	i	-11.9	i	x	x	x
CCOC(=O)/C(C#N)=C\c1ccc(OCC(=O)Nc2ccc(C)cc2C)c(OC)c1	i	-0.54	i	i	-4.0	i	x	x	x
O=C(c1ccc(-c2cccc(C(F)(F)F)c2)o1)N1CCN(c2ccccc2O)CC1	i	1.14	i	i	-16.2	-8.52*	49.5%*	i	i
CCCCCCCCn1c(N2CCN(c3cccc(Cl)c3)CC2)nc2c1c(=O)[nH]c(=O)n2C	i	0.64	i	i	-9.7	i	x	x	x
